{
  "source": "ChEMBL document CHEMBL5649168",
  "about": "“Discovery of a selective catalytic p300/CBP inhibitor that targets lineage-specific tumours” (Nature, 2017)",
  "key": {"[1]": {"target": "Serine/threonine-protein kinase PLK3 (Homo sapiens, UniProt Q9H4B4)", "assay": "Inhibition of Plk3 (unknown origin)"}, "[2]": {"target": "RAC-alpha serine/threonine-protein kinase (Homo sapiens, UniProt P31749)", "assay": "Inhibition of Akt1 (unknown origin)"}, "[3]": {"target": "Calcium/calmodulin-dependent protein kinase type 1D (Homo sapiens, UniProt Q8IU85)", "assay": "Inhibition of CAMK1D (unknown origin)"}, "[4]": {"target": "Dual specificity tyrosine-phosphorylation-regulated kinase 1A (Homo sapiens, UniProt Q13627)", "assay": "Inhibition of Dyrk1A (unknown origin)"}, "[5]": {"target": "Vascular endothelial growth factor receptor 2 (Homo sapiens, UniProt P35968)", "assay": "Inhibition of Kdr (unknown origin)"}, "[6]": {"target": "Dual specificity mitogen-activated protein kinase kinase 1 (Homo sapiens, UniProt Q02750)", "assay": "Inhibition of MEK1 (unknown origin)"}, "[7]": {"target": "Serine/threonine-protein kinase PAK 4 (Homo sapiens, UniProt O96013)", "assay": "Inhibition of PAK4KD (unknown origin)"}, "[8]": {"target": "Protein kinase C zeta type (Homo sapiens, UniProt Q05513)", "assay": "Inhibition of PKCzeta (unknown origin)"}, "[9]": {"target": "Proto-oncogene tyrosine-protein kinase receptor Ret (Homo sapiens, UniProt P07949)", "assay": "Inhibition of Ret (unknown origin)"}, "[10]": {"target": "Tyrosine-protein kinase SYK (Homo sapiens, UniProt P43405)", "assay": "Inhibition of Syk (unknown origin)"}, "Activated CDC42 kinase 1": {"target": "Activated CDC42 kinase 1 (Homo sapiens, UniProt Q07912)", "assay": "Inhibition of TNK2 (unknown origin)"}, "[11]": {"target": "BDNF/NT-3 growth factors receptor (Homo sapiens, UniProt Q16620)", "assay": "Inhibition of TrkB (unknown origin)"}, "Wee1-like protein kinase": {"target": "Wee1-like protein kinase (Homo sapiens, UniProt P30291)", "assay": "Inhibition of Wee1 (unknown origin)"}, "[12]": {"target": "Death-associated protein kinase 3 (Homo sapiens, UniProt O43293)", "assay": "Inhibition of ZIPK (unknown origin)"}, "[13]": {"target": "T1, CREB-binding protein/Histone acetyltransferase p300 (Homo sapiens, UniProt Q09472+Q92793)", "T1 sequence (Q09472 whole entry, looked up)": "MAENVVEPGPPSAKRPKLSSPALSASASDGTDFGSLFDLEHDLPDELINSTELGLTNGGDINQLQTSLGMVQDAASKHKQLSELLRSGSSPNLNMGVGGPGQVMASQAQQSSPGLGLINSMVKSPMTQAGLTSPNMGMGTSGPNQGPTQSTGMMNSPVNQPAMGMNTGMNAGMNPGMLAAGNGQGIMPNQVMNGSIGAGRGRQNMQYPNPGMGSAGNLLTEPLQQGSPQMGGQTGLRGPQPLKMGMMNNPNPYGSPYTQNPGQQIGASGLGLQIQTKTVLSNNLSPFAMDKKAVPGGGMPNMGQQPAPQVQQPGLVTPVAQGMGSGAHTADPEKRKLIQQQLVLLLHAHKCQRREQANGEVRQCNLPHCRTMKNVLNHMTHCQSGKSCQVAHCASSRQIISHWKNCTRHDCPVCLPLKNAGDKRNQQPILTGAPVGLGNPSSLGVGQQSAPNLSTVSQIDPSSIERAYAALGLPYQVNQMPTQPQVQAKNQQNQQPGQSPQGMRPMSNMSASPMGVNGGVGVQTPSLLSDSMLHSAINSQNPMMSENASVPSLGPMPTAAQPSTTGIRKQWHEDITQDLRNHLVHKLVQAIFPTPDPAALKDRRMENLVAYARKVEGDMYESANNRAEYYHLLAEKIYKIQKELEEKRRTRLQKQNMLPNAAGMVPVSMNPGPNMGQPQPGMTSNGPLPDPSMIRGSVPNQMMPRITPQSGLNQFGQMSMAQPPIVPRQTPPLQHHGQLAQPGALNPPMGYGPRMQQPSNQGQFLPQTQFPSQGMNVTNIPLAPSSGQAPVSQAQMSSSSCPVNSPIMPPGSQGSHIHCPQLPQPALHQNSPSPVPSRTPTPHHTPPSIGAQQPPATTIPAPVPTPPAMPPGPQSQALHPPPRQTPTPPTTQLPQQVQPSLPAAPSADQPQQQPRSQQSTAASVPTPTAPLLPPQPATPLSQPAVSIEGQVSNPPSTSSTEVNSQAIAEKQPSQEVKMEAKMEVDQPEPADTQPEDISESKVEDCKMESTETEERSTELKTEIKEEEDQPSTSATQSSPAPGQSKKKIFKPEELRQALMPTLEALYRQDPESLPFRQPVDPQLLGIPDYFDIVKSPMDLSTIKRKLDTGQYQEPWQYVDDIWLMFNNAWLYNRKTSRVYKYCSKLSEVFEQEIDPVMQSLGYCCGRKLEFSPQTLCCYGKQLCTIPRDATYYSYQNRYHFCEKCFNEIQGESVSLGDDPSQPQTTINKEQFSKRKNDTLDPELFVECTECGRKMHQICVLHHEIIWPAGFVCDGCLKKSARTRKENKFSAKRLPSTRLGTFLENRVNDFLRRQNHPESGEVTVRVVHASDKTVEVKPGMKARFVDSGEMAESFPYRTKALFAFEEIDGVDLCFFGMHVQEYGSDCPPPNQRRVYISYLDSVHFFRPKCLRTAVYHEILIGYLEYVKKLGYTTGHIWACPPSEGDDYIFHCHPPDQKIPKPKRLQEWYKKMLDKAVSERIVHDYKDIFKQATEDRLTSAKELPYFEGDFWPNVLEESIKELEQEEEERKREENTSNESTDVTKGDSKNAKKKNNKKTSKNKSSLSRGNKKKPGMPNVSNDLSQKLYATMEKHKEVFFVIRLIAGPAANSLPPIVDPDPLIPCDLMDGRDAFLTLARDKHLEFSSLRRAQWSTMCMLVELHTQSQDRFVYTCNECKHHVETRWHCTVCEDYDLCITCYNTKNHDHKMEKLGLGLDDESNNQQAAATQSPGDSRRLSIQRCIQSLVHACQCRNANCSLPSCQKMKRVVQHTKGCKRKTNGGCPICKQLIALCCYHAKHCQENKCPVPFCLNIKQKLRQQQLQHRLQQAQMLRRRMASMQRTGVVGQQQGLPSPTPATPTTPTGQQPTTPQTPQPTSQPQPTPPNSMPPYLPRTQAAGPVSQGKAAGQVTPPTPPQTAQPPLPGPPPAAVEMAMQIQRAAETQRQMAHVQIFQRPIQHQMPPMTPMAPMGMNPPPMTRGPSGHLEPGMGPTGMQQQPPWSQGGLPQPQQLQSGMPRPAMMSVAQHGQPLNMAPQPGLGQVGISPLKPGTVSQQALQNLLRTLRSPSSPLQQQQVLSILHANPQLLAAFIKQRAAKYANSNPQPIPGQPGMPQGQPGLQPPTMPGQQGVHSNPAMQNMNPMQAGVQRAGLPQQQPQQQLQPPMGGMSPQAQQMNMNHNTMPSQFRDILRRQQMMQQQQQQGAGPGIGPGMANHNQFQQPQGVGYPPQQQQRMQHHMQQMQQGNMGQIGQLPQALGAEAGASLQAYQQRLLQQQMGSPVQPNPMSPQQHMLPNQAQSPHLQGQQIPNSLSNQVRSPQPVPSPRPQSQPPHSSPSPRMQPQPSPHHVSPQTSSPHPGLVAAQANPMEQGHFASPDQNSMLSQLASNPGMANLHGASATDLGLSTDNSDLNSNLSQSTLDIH", "T1 sequence (Q92793 whole entry, looked up)": "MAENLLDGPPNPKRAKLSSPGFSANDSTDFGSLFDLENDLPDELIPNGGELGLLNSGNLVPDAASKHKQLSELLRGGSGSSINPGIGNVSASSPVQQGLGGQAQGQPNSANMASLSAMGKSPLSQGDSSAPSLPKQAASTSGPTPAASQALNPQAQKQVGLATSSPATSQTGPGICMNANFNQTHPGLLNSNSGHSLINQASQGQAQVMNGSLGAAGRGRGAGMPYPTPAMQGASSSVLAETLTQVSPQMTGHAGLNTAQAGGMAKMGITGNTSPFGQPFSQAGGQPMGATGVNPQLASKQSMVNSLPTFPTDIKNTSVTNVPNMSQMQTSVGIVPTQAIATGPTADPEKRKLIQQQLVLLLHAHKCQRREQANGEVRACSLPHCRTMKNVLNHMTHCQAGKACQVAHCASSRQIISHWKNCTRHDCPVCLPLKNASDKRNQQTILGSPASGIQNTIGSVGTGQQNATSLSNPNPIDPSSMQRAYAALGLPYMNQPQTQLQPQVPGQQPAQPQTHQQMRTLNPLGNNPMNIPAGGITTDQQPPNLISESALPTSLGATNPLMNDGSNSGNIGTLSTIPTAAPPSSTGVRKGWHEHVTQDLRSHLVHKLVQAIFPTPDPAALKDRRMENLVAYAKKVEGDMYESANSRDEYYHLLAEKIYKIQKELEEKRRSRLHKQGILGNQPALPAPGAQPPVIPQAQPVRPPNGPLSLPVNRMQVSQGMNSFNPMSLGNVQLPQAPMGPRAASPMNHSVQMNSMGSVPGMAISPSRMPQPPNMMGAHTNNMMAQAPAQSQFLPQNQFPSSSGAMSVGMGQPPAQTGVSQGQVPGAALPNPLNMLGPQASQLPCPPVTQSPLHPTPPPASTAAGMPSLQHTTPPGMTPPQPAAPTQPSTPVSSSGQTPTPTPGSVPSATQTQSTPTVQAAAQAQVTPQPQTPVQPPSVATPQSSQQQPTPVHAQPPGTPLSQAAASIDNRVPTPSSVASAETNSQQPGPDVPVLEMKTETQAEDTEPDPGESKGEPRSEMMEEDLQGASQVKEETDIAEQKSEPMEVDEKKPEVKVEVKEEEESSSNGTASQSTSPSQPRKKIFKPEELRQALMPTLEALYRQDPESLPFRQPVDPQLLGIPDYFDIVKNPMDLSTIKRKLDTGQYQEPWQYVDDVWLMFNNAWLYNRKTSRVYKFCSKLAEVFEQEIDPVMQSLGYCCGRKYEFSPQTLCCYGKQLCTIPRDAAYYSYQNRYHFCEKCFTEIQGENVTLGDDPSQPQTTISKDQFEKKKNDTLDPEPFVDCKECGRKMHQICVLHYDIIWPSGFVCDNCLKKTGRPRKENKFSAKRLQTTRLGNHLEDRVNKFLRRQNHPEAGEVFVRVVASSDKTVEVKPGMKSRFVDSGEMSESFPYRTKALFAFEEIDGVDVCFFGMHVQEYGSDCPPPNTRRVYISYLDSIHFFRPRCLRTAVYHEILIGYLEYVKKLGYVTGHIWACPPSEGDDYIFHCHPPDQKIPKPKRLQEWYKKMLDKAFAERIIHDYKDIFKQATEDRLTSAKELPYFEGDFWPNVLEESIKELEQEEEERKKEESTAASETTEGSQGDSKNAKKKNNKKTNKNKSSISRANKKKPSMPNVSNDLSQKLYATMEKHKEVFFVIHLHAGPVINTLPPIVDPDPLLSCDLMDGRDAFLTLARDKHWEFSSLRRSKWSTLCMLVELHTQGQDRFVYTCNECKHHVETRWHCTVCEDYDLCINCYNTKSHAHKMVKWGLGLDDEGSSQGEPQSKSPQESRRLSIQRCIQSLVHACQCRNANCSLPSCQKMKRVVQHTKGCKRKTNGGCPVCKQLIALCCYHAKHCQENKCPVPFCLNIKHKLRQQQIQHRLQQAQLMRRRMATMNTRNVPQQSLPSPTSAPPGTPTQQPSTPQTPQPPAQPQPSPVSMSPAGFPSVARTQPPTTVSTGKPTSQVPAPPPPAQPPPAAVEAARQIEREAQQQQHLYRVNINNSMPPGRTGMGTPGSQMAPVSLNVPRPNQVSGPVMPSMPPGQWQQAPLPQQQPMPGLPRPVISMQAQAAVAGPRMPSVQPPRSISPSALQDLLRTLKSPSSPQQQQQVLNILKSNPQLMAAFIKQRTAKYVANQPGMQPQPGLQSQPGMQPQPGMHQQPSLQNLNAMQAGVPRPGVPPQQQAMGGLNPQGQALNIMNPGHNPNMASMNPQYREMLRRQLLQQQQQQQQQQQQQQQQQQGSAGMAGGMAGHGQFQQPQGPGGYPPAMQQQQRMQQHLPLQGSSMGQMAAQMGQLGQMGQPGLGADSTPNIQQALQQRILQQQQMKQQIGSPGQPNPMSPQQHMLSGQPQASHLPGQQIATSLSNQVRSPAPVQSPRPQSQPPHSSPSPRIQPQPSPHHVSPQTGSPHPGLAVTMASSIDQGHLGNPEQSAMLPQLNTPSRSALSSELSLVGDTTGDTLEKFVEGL", "assay": "Inhibition of p300/CBP in human 22Rv1 cells assessed as reduction in H3K27Ac level incubated for 24 hrs by Hoechst 33342 staining based high content microscopy analysis", "type": "cell-based", "in_short": "(§1)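 Cells received an 8-point half-log dilution series from 10 µM. They were then fixed in 10% formaldehyde (10 min, RT), permeabilised with 0.1% Triton X-100 and blocked with 1% BSA for 1 h. Primary antibodies were applied overnight at 4 °C, followed by Alexa488 anti-rabbit, Alexa555 anti-mouse and Hoechst 33342 for 1 h. Fifteen fields per well were imaged and average mean intensity taken. EC50 came from a sigmoidal fit.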"}, "[14]": {"target": "T1, CREB-binding protein/Histone acetyltransferase p300", "assay": "Inhibition of p300/CBP in human 22Rv1 cells assessed as reduction in H3K18Ac level incubated for 3 hrs by Hoechst 33342 staining based high content microscopy analysis", "type": "cell-based", "in_short": "as §1"}, "CWR22R": {"system": "CWR22R", "assay": "Antiproliferative activity against human 22Rv1 cells assessed as inhibition of cell viability incubated for 3 to 5 days by Celltiter-Glo luminescent assay", "type": "functional, cell-based"}, "MeWo": {"system": "MeWo", "assay": "Antiproliferative activity against human MeWo cells assessed as inhibition of cell viability incubated for 3 to 5 days by Celltiter-Glo luminescent assay", "type": "functional, cell-based"}, "A-375": {"system": "A-375", "assay": "Antiproliferative activity against human A-375 cells assessed as inhibition of cell viability incubated for 3 to 5 days by Celltiter-Glo luminescent assay", "type": "functional, cell-based"}, "NCI-H211": {"system": "NCI-H211", "assay": "Antiproliferative activity against human NCI-H211 cells assessed as inhibition of cell viability incubated for 3 to 5 days by Celltiter-Glo luminescent assay", "type": "functional, cell-based"}, "NCI-H1048": {"system": "NCI-H1048", "assay": "Antiproliferative activity against human NCI-H1048 cells assessed as inhibition of cell viability incubated for 3 to 5 days by Celltiter-Glo luminescent assay", "type": "functional, cell-based"}, "EMT6": {"system": "EMT6", "assay": "Antiproliferative activity against mouse EMT6 cells assessed as inhibition of cell viability incubated for 3 to 5 days by Celltiter-Glo luminescent assay", "type": "functional, cell-based"}, "DU-4475": {"system": "DU-4475", "assay": "Antiproliferative activity against human DU-4475 cells assessed as inhibition of cell viability incubated for 3 to 5 days by Celltiter-Glo luminescent assay", "type": "functional, cell-based"}, "HCC1937": {"system": "HCC1937", "assay": "Antiproliferative activity against human HCC1937 cells assessed as inhibition of cell viability incubated for 3 to 5 days by Celltiter-Glo luminescent assay", "type": "functional, cell-based"}, "CAL-120": {"system": "CAL-120", "assay": "Antiproliferative activity against human CAL-120 cells assessed as inhibition of cell viability incubated for 3 to 5 days by Celltiter-Glo luminescent assay", "type": "functional, cell-based"}, "4T1": {"system": "4T1", "assay": "Antiproliferative activity against mouse 4T1 cells assessed as inhibition of cell viability incubated for 3 to 5 days by Celltiter-Glo luminescent assay", "type": "functional, cell-based"}, "OCI-Ly18": {"system": "OCI-Ly18", "assay": "Antiproliferative activity against human OCI-Ly18 cells assessed as inhibition of cell viability incubated for 3 to 5 days by Celltiter-Glo luminescent assay", "type": "functional, cell-based"}, "ULA": {"system": "ULA", "assay": "Antiproliferative activity against human ULA cells assessed as inhibition of cell viability incubated for 3 to 5 days by Celltiter-Glo luminescent assay", "type": "functional, cell-based"}, "SU-DHL-5": {"system": "SU-DHL-5", "assay": "Antiproliferative activity against human SuDHL5 cells assessed as inhibition of cell viability incubated for 3 to 5 days by Celltiter-Glo luminescent assay", "type": "functional, cell-based"}, "GA-10": {"system": "GA-10", "assay": "Antiproliferative activity against human GA-10 cells assessed as inhibition of cell viability incubated for 3 to 5 days by Celltiter-Glo luminescent assay", "type": "functional, cell-based"}, "U2932": {"system": "U2932", "assay": "Antiproliferative activity against human U2932 cells assessed as inhibition of cell viability incubated for 3 to 5 days by Celltiter-Glo luminescent assay", "type": "functional, cell-based"}, "Rec1": {"system": "Rec1", "assay": "Antiproliferative activity against human REC1 cells assessed as inhibition of cell viability incubated for 3 to 5 days by Celltiter-Glo luminescent assay", "type": "functional, cell-based"}, "SET-2": {"system": "SET-2", "assay": "Antiproliferative activity against human SET2 cells assessed as inhibition of cell viability incubated for 3 to 5 days by Celltiter-Glo luminescent assay", "type": "functional, cell-based"}, "OCI-AML2": {"system": "OCI-AML2", "assay": "Antiproliferative activity against human OCI-AML2 cells assessed as inhibition of cell viability incubated for 3 to 5 days by Celltiter-Glo luminescent assay", "type": "functional, cell-based"}, "Jurkat": {"system": "Jurkat", "assay": "Antiproliferative activity against human Jurkat cells assessed as inhibition of cell viability incubated for 3 to 5 days by Celltiter-Glo luminescent assay", "type": "functional, cell-based"}, "[15]": {"assay": "Half life in CB17 SCID mouse xenografted with LuCaP-77 CR cell at 100 mg/kg, ip administered for 7 days", "type": "ADME, organism-based", "details": "in vivo, time 7 day"}, "[16]": {"assay": "AUC in CB17 SCID mouse xenografted with LuCaP-77 CR cell at 50 mg/kg, ip administered for 7 days", "type": "ADME, organism-based", "details": "in vivo, time 7 day"}, "[17]": {"assay": "Cmax in CB17 SCID mouse xenografted with LuCaP-77 CR cell at 100 mg/kg, ip administered for 7 days", "type": "ADME, organism-based", "details": "in vivo, time 7 day"}, "[18]": {"assay": "Half life in CB17 SCID mouse xenografted with LuCaP-77 CR cell at 200 mg/kg, ip administered for 7 days", "type": "ADME, organism-based", "details": "in vivo, time 7 day"}, "LuCaP-77 CR cell": {"system": "LuCaP-77 CR cell", "details": "Homo sapiens, dose 100.0 mg/kg, time 7.0 day"}},
  "note": "Active and inactive are the calls of the source. No cut-off for these calls is given here.",
  "data": [
    {"smiles": "CNC(=O)Nc1ccc2c(c1)CC[C@@]21OC(=O)N(CC(=O)N(Cc2ccc(F)cc2)[C@@H](C)C(F)(F)F)C1=O", "note": "[A-485]", "values": [
      {"measurement": "IC50", "setting": "[1]", "result": 2690, "unit": "nM"},
      {"measurement": "IC50", "setting": "[2]", "result": "> 10000", "unit": "nM"},
      {"measurement": "IC50", "setting": "[3]", "result": "> 10000", "unit": "nM"},
      {"measurement": "IC50", "setting": "[4]", "result": "> 10000", "unit": "nM"},
      {"measurement": "IC50", "setting": "[5]", "result": "> 10000", "unit": "nM"},
      {"measurement": "IC50", "setting": "[6]", "result": "> 10000", "unit": "nM"},
      {"measurement": "IC50", "setting": "[7]", "result": "> 10000", "unit": "nM"},
      {"measurement": "IC50", "setting": "[8]", "result": "> 10000", "unit": "nM"},
      {"measurement": "IC50", "setting": "[9]", "result": "> 10000", "unit": "nM"},
      {"measurement": "IC50", "setting": "[10]", "result": "> 10000", "unit": "nM"},
      {"measurement": "IC50", "setting": "Activated CDC42 kinase 1", "result": "> 10000", "unit": "nM"},
      {"measurement": "IC50", "setting": "[11]", "result": "> 10000", "unit": "nM"},
      {"measurement": "IC50", "setting": "Wee1-like protein kinase", "result": "> 10000", "unit": "nM"},
      {"measurement": "IC50", "setting": "[12]", "result": "> 10000", "unit": "nM"},
      {"measurement": "INH", "setting": "[13]", "result": 0.47, "unit": "µM"},
      {"measurement": "INH", "setting": "[14]", "result": 1.14, "unit": "µM"},
      {"measurement": "EC50", "setting": "CWR22R", "result": 320, "unit": "nM"},
      {"measurement": "EC50", "setting": "MeWo", "result": 2430, "unit": "nM"},
      {"measurement": "EC50", "setting": "A-375", "result": "> 10000", "unit": "nM"},
      {"measurement": "EC50", "setting": "NCI-H211", "result": 1500, "unit": "nM"},
      {"measurement": "EC50", "setting": "NCI-H1048", "result": "> 10000", "unit": "nM"},
      {"measurement": "EC50", "setting": "EMT6", "result": 500, "unit": "nM"},
      {"measurement": "EC50", "setting": "DU-4475", "result": 670, "unit": "nM"},
      {"measurement": "EC50", "setting": "HCC1937", "result": "> 10000", "unit": "nM"},
      {"measurement": "EC50", "setting": "CAL-120", "result": "> 10000", "unit": "nM"},
      {"measurement": "EC50", "setting": "4T1", "result": "> 10000", "unit": "nM"},
      {"measurement": "EC50", "setting": "OCI-Ly18", "result": 320, "unit": "nM"},
      {"measurement": "EC50", "setting": "ULA", "result": 550, "unit": "nM"},
      {"measurement": "EC50", "setting": "SU-DHL-5", "result": 760, "unit": "nM"},
      {"measurement": "EC50", "setting": "GA-10", "result": 1060, "unit": "nM"},
      {"measurement": "EC50", "setting": "U2932", "result": 2460, "unit": "nM"},
      {"measurement": "EC50", "setting": "Rec1", "result": "> 10000", "unit": "nM"},
      {"measurement": "EC50", "setting": "SET-2", "result": 2010, "unit": "nM"},
      {"measurement": "EC50", "setting": "OCI-AML2", "result": 2030, "unit": "nM"},
      {"measurement": "EC50", "setting": "Jurkat", "result": 4030, "unit": "nM"},
      {"measurement": "half-life", "setting": "[15]", "result": 1.7, "unit": "h"},
      {"measurement": "AUC at 168 h", "setting": "[16]", "result": 91200, "unit": "ng·h/mL"},
      {"measurement": "Cmax", "setting": "[17]", "result": 75.5, "unit": "µg/mL"},
      {"measurement": "half-life", "setting": "[18]", "result": 3, "unit": "h"},
      {"measurement": "inhibition", "setting": "LuCaP-77 CR cell", "result": "inactive"}
    ]}
  ]
}
